The source of these data is paper PMC10013843 (Molecular psychiatry, 2022).

The conditions of data set [1]: after i.p. injection of antidepressant-relevant doses in mice; cited from earlier work.
The target of data set [2] is estrogen receptor alpha (ERα) (Homo sapiens, UniProt P03372). Description: Screening and target deconvolution experiments. The format is binding.
A further data set deals with NMDAR. The conditions noted are these: cited from earlier work.
The target in the next data set is mGluR5 (Homo sapiens, UniProt P41594). Nature of the data set: mGluR functional assay. The format is biochemical.
Sequence of mGluR5 (P41594 21-1212): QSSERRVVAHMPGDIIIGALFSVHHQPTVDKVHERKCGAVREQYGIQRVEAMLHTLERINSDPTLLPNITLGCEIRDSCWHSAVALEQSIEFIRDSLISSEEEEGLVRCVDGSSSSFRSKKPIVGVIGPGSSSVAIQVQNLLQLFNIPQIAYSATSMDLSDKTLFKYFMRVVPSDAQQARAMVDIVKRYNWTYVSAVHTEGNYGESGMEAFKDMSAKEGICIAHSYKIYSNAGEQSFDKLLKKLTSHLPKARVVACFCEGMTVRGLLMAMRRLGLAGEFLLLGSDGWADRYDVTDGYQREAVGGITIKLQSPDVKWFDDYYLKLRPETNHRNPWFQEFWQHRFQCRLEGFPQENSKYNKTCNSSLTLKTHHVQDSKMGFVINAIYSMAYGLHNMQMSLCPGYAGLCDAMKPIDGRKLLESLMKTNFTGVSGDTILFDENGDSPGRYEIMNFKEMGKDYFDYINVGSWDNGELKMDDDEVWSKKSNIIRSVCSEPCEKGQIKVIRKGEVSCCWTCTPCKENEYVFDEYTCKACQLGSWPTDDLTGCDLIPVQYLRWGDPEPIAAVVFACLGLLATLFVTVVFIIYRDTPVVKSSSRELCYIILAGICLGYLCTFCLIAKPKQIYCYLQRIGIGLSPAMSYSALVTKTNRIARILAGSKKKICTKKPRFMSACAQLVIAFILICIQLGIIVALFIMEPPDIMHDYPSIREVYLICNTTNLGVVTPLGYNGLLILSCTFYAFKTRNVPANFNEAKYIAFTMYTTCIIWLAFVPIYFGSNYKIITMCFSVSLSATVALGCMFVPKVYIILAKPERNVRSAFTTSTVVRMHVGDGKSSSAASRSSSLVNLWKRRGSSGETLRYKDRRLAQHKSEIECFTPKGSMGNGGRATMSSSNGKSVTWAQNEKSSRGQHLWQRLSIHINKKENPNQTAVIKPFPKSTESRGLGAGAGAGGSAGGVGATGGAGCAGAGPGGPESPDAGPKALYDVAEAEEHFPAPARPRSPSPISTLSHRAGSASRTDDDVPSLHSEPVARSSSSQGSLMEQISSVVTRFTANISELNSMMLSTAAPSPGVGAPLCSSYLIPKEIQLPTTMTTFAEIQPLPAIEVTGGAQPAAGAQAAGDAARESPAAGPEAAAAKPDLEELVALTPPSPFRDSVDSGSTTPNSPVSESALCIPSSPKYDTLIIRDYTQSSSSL
In another data set the test system is rats. Description: Intravenous self-administration. The format is in vivo, rat. A digest of the protocol:
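Male rats had jugular catheters placed under isoflurane and recovered 6–8 days. They were food-restricted (18–20 g/day) on a reverse 12-h cycle. For training (n = 14), rats self-administered test compound at 0.5 mg/kg/infusion IV, FR1 with 20-s timeout, for 16 days. For dose-response (n = 8/condition), unit doses of 0.125, 0.25, 0.5 or 1.0 mg/kg/infusion were given in randomized sequence, 1 h/day for 8 days. Read-out was infusions earned.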

The subject of data set [3] is mice. As to conditions: cited from earlier work.
The target of another data set is mGluR4 (Homo sapiens, UniProt Q14833). Nature of the data set: mGluR functional assay. In kind it is biochemical.
Sequence of mGluR4 (Q14833 33-912): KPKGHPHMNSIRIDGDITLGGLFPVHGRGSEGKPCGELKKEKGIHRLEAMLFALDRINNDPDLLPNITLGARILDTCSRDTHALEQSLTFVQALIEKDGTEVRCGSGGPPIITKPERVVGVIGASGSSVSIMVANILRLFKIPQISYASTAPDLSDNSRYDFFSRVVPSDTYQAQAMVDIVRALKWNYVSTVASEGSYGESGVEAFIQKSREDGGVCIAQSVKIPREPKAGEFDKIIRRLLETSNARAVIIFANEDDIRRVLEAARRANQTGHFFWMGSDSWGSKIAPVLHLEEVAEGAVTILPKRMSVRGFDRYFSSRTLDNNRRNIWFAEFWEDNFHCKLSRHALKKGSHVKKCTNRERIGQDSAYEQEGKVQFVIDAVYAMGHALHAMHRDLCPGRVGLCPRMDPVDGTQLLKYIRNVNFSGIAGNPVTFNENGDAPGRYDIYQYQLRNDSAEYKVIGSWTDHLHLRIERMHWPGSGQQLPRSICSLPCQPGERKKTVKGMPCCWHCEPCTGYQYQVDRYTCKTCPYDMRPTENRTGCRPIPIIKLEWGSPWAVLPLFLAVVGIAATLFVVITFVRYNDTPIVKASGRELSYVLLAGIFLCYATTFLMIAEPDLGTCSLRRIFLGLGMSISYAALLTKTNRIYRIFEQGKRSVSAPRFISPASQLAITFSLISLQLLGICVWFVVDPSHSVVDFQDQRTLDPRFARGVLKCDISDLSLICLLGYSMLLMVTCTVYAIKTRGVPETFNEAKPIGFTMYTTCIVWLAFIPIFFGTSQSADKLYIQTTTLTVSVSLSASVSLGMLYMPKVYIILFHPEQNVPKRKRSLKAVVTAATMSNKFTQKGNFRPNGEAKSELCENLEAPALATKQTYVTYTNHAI
The target in another data set is T1, HCN1 channel (Homo sapiens, UniProt O60741).
T1 sequence (O60741 1-890): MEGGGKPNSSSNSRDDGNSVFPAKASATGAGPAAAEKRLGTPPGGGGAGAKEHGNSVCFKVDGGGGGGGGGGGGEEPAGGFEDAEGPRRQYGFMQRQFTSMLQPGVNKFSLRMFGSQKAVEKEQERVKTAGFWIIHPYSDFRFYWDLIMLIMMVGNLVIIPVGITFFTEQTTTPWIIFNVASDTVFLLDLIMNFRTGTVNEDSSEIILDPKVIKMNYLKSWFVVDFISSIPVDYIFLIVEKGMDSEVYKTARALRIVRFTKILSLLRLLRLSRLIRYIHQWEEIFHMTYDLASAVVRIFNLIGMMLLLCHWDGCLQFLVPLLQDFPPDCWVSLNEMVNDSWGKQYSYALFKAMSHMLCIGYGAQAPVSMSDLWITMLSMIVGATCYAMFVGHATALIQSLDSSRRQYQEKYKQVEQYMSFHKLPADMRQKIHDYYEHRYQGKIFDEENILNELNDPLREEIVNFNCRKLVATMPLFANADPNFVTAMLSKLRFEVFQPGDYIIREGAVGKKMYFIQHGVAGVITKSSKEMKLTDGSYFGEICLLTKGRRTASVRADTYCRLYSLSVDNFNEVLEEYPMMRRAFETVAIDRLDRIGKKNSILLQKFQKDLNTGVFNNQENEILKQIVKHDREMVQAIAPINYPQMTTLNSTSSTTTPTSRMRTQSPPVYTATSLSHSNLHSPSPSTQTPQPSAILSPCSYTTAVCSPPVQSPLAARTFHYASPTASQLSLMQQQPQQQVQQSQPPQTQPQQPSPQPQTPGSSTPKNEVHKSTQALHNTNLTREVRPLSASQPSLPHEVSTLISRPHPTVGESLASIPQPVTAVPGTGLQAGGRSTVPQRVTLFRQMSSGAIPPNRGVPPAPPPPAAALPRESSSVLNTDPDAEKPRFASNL
Nature of the data set: HCN1 channel functional interaction. In kind it is biochemical.

The test system of data set [4] is mice. Description: Open-field locomotor activity. The conditions noted are these: male mice; single 10, 30, 65 mg/kg IP. In kind it is in vivo, mouse.
For data set [5] the following is noted: after administration of antidepressant-like doses; cited from earlier work.
The target of a further data set is mGluR3 (Homo sapiens, UniProt Q14832). Nature of the data set: [^3H]LY341495 competition binding, recombinant receptor membranes. As to conditions: membranes expressing human recombinant mGluR3.
Sequence of mGluR3 (Q14832 23-879): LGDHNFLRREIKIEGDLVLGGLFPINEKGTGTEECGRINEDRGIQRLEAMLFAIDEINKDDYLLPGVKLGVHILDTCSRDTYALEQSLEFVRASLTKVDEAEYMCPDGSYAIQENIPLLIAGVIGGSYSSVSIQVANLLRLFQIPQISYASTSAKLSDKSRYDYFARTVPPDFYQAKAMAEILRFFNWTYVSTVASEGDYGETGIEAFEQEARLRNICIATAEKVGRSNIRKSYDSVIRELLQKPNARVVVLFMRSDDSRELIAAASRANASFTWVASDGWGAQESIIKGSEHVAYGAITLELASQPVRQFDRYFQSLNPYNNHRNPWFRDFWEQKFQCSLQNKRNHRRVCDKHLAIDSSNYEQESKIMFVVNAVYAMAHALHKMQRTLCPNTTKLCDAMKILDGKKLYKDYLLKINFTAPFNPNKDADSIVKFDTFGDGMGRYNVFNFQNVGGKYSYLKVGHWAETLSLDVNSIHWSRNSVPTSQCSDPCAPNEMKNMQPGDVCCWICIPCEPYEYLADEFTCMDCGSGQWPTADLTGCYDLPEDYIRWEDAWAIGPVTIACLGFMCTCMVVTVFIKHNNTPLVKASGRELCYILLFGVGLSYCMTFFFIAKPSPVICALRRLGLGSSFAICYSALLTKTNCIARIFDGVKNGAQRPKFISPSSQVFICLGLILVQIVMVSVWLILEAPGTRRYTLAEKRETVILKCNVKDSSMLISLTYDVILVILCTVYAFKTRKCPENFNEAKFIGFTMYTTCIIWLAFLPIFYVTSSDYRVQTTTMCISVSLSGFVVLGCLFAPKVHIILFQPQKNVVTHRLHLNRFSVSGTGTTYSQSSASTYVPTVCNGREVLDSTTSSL

Each structure is given as a SMILES string.

Sequence of estrogen receptor alpha (ERα) (P03372 whole entry): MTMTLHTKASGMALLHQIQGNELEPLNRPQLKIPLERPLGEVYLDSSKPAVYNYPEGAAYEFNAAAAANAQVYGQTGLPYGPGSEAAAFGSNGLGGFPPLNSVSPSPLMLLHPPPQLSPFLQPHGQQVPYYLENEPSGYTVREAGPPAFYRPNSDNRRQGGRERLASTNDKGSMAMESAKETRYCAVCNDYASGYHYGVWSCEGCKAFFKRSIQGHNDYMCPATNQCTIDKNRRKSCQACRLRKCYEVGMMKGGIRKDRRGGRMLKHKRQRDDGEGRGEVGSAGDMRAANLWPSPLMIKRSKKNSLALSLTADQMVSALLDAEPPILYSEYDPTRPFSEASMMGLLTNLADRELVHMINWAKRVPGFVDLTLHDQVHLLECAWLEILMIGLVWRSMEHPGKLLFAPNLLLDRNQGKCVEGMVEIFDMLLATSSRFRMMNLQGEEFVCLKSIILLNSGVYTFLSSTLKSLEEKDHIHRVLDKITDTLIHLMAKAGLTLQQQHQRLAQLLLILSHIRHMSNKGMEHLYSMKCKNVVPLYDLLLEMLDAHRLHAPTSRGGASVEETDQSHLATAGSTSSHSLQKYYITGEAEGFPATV

For the molecule `N[C@@]1(c2ccccc2Cl)CCC[C@@H](O)C1=O` [(2R,6R)-HNK, (2R,6R)-hydroxynorketamine], the “maximum extracellular concentration in the hippocampus” value in [1] is listed as ~ 8 μM. Also, in [2], the “interaction with ERα” value was “failed to interact”. In addition, the “effect on NMDAR function” value in the data set on NMDAR (10 μM, cultured hippocampal neurons) is reported as “no effect”. For the same molecule, the “reduction in synaptic NMDAR currents” value in the data set on NMDAR (50 μM) is on record as ~ 40%. Besides, at mGluR5, the “effect in functional assay at mGluR5” value was “no effects”. The self-administration training result in the data set with rats (male rats, 0.5 mg/kg/inf IV, FR1, 20-s timeout, 16 days) is “not a reliable reinforcer”. Further, in the data set on rats (rats, unit doses 0.125, 0.25, or 1 mg/kg/inf), the self-administration dose-response result is recorded as “did not respond”. Moreover, the “pain reduction after naloxone pretreatment” value with mice [3] is listed as “not blocked by naloxone pretreatment”. In addition, the “effect in functional assay at mGluR4” value at mGluR4 is “no effects”. At HCN1 channel, the “interaction with the HCN1 channel” value is reported as “neither (2R,6R)-HNK nor ketamine interacted”. Further, the “locomotor activity, acute” value with mice [4] is listed as “did not alter locomotor activity”. Also, the “concentration achieved in the brain” value in [5] is recorded as ~ 10 μM. Besides, on mGluR3, the “displacement of [^3H]LY341475” value was “failed to displace”.
